Test results as given in ChEMBL document CHEMBL4000230, “Design, synthesis and biological evaluation of regioisomers of 666-15 as inhibitors of CREB-mediated gene transcription” (Bioorg Med Chem Lett, 2017).

What was measured:
[1] = Inhibition of forskolin-stimulated CREB (unknown origin)-mediated gene transcription in HEK293T cells preincubated for 30 mins followed by forskolin-stimulation measured after 6 hrs by luciferase reporter gene assay; format: cell-based; details: Homo sapiens, HEK-293T
Summary of the method: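 HEK 293T cells transfected with a renilla luciferase reporter driven by three tandem CRE copies. Treated with increasing compound concentrations (50 nM to 50 μM) for 30 min, then forskolin (10 μM) for 6 h, then luciferase measured. Luciferase normalized to lysate protein concentration. IC50 by non-linear regression of dose-response curves.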

MDA-MB-468 = experiment: Cytotoxicity against human MDA-MB-468 cells assessed as growth inhibition after 72 hrs by MTT assay; format: functional; details: MDA-MB-468, 72 h
Summary of the method: (§1)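 Growth inhibition read by MTT after 72 h incubation of the indicated cells with drug; GI50 taken from this assay.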

MDA-MB-231 = experiment: Cytotoxicity against human MDA-MB-231 cells assessed as growth inhibition after 72 hrs by MTT assay; format: functional; details: MDA-MB-231, 72 h; summary of the method: as §1

NCCCOc1cc(C(=O)NCCOc2cc3ccccc3cc2C(=O)Nc2ccc(Cl)cc2O)c2ccccc2c1
IC50 [1]: 19 µM
GI50 (MDA-MB-468): 1.65 µM
GI50 (MDA-MB-231): 3.82 µM

NCCCOc1cc(C(=O)NCCOc2cc3ccccc3cc2C(=O)Nc2ccc(Cl)cc2O)cc2ccccc12
IC50 [1]: 17.2 µM
GI50 (MDA-MB-468): 0.55 µM
GI50 (MDA-MB-231): 2.68 µM

NCCCOc1c(C(=O)NCCOc2cc3ccccc3cc2C(=O)Nc2ccc(Cl)cc2O)ccc2ccccc12
IC50 [1]: 24 µM
GI50 (MDA-MB-468): 1.93 µM
GI50 (MDA-MB-231): 3.12 µM

NCCCOc1ccc2ccccc2c1C(=O)NCCOc1cc2ccccc2cc1C(=O)Nc1ccc(Cl)cc1O
IC50 [1]: 18.9 µM
GI50 (MDA-MB-468): 1.7 µM
GI50 (MDA-MB-231): 4.31 µM
